Screens (PubChem)
Diaph act CS: diaphorase activation or chemical reduction counter-screen. Diaphorase/resazurin coupled assay, resorufin fluorescence, 16 min; hits give high values; 1 = vehicle wells, 0 = NADH-free wells. activation factor at 20 µM. actives 0.005% (n = 190,000). AID 1229;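 active = diaphorase activity raised at least twofold by the compound at 20 µM; inactive = activation factor below 2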
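Material: purified diaphorase enzyme from Clostridium kluyveri / Medium: HEPES pH 7.4 buffer with MgCl2 and Tween 20 / Schedule: enzyme reaction of 16 min at room temperature / Measured by: resorufin fluorescence, excitation 544 nm, emission 590 nm / Evaluation: rise in resorufin formation, marking diaphorase activation or chemical reduction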
G6PDH CS: counter-screen for G6PDH assay hits: L. mesenteroides G6PDH inhibition | Purified L. mesenteroides G6PDH, diaphorase/resazurin coupled fluorescence, 45 min | inhibition, % at 5 µM | actives 0.12% (n = 200,000) | AID 1020
Lmaj promast: Leishmania major promastigote growth inhibition | Leishmania major promastigotes, resazurin fluorescence viability | inhibition, % at 10 µM | actives 9% (n = 200,000) | AID 1063;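 also: promastigotes grown with compound for 44 hours at 28 °C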
WT yeast gro inh: growth inhibition of WT yeast, mitochondrial fusion screen. mitochondrial fusion phenotypic screen, WT strain. inhibition, % at 10 µM. actives 2.1% (n = 190,000). AID 1362; in the data active = inhibition above about 58%; tested in S. cerevisiae
Diaph inh CS: diaphorase inhibition or chemical oxidation counter-screen | inhibition, % at 20 µM | diaphorase resazurin-to-resorufin fluorescence, NADH, 16 min; bacterial (C. kluyveri) enzyme, not human | actives 0.69% (n = 190,000);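 active = primary screen inhibition at 20 µM above a set limit, cut at about 50% in these data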;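 also: plate controls were DMSO with full reaction for no effect and wells lacking NADH for full effect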
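Test system: bacterial diaphorase enzyme (C. kluyveri); Quantity: 0.14 U/mL diaphorase, enzyme working solution; Times: reaction incubation of 16 min at room temperature; Measured by: fluorescence of resorufin formed from resazurin, Ex 544/Em 590 nm; Benchmarks: positive control minus NADH, DMSO neutral control.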
* marks the source's active call; other numbers are inactive results. Most compounds without a hit are left out; they make up all but 11% or so of the library. Rule as the data show it, unless noted: active = inhibition above about 50%; inactive = the rest.

For COC(=O)C1=C(C)N(c2ccc(C)c(C)c2)/C(=C/c2ccco2)C1=O the results were Diaph act CS 0.9, G6PDH CS 4, Lmaj promast 61*, WT yeast gro inh 7 and Diaph inh CS 6.
For CC(Oc1ccc(Cl)cc1Cl)C(=O)NCCCN1CCOCC1 (centres undefined) the results were Diaph act CS 1.1, G6PDH CS -5, Lmaj promast 90*, WT yeast gro inh 14 and Diaph inh CS -13.
OCCNc1nc(SCc2ccccc2)nc2sc3c(c12)CCC3 was read as Diaph act CS 0.8, G6PDH CS 4, Lmaj promast 6, WT yeast gro inh 78* and Diaph inh CS 18.
Screening O=C(/C(=C/O)N=Nc1ccc(Cl)cc1)c1ccncc1 returned Diaph act CS 0.9, G6PDH CS 3, Lmaj promast 100*, WT yeast gro inh 20 and Diaph inh CS 7.
Screening CCOc1c(Br)cc(C2NS(=O)(=O)N=C3CCCCCN32)cc1OC (centres undefined) returned Diaph act CS 0.8, G6PDH CS 2, Lmaj promast 9, WT yeast gro inh 1 and Diaph inh CS 18.
Screening COc1ccc(/C=C2\CCc3ccccc3C2=O)cc1OC returned Diaph act CS 0.8, G6PDH CS 2, Lmaj promast 51*, WT yeast gro inh 0 and Diaph inh CS 17.
For CSCCC(N=C(NS(=O)(=O)c1ccc(Br)cc1)c1ccccc1)C(=O)O (centres undefined) the results were Diaph act CS 0.8, G6PDH CS 5, Lmaj promast -4, WT yeast gro inh -10 and Diaph inh CS 19.
`O=C(CCl)N(c1ccc(Cl)cc1)c1c[nH]c2ccccc12` gave Diaph act CS 1, G6PDH CS -4, Lmaj promast 100*, WT yeast gro inh 14 and Diaph inh CS 0.
O=C1c2ccccc2C(=O)N1CCCCSc1nc2ccccc2c(=O)n1CCCN1CCOCC1 was read as Diaph act CS 0.8, G6PDH CS 2, Lmaj promast 33, WT yeast gro inh 16 and Diaph inh CS 18.
Cc1ccc(S(=O)(=O)C2(C(=O)N3CCN(c4cc(C)ccc4C)CC3)CC2)cc1 was read as Diaph act CS 0.7, G6PDH CS 4, Lmaj promast 72*, WT yeast gro inh 28 and Diaph inh CS 26.
Screening O=C(CSc1nc2c(sc3ccccc32)c(=O)n1CCO)NCc1ccco1 returned Diaph act CS 0.9, G6PDH CS 4, Lmaj promast -3, WT yeast gro inh 1 and Diaph inh CS 12.
For Cc1cccn2c(=O)c3cc(C(=O)N(C)C)n(C)c3nc12 the results were Diaph act CS 0.9, G6PDH CS 10, Lmaj promast 87*, WT yeast gro inh 6 and Diaph inh CS 11.
Screening Cc1ccc2nc(NC(=O)C3CCN(S(=O)(=O)c4cccnc4)CC3)sc2c1 returned Diaph act CS 0.7, G6PDH CS 3, Lmaj promast 36, WT yeast gro inh 6 and Diaph inh CS 30.
For O=C(COc1ccccc1)NNC(=S)NC(=O)c1ccccc1 the results were Diaph act CS 0.6, G6PDH CS 6, Lmaj promast -6, WT yeast gro inh 32 and Diaph inh CS 39.
Cc1cc(C)c(C#N)c(N2CCN(Cc3ccccc3)CC2)n1 was read as Diaph act CS 1, G6PDH CS 3, Lmaj promast 17, WT yeast gro inh 5 and Diaph inh CS 4.
`COc1ccc(N2CCN(C(=O)c3cc(N4C(=O)C5C6CCC(C6)C5C4=O)ccc3Cl)CC2)cc1` (centres undefined) gave Diaph act CS 0.9, G6PDH CS 6, Lmaj promast 86*, WT yeast gro inh -9 and Diaph inh CS 6.
Screening CC(=O)N1CCN(c2ccc(OC[C@H]3CO[C@](Cn4ccnc4)(c4ccc(Cl)cc4Cl)O3)cc2)CC1 returned Diaph act CS 1, G6PDH CS 7, Lmaj promast 89*, WT yeast gro inh -45 and Diaph inh CS -3.
For O=C(COc1ncnc2ccccc12)NCCC1=CCCCC1 the results were Diaph act CS 0.8, G6PDH CS 5, Lmaj promast -4, WT yeast gro inh -2 and Diaph inh CS 20.
Screening CN(/N=C/c1cccnc1)c1cnn(-c2ccc(F)c(Cl)c2)c(=O)c1Cl returned Diaph act CS 1, G6PDH CS 8, Lmaj promast 68*, WT yeast gro inh -12 and Diaph inh CS 0.
`COC(=O)[C@@]1(Cc2ccc(F)cc2)[C@H]2c3cc(C(=O)N(C)C)n(C[C@H](O)CO)c3C[C@H]2CN1C(=O)c1ccccc1` gave Diaph act CS 0.8, G6PDH CS 14, Lmaj promast 0, WT yeast gro inh 2 and Diaph inh CS 23.
For O=C(N1CCN(c2ccccc2F)CC1)C12CC3CC(CC(C3)C1)C2 the results were Diaph act CS 0.9, G6PDH CS 34, Lmaj promast 10, WT yeast gro inh 2 and Diaph inh CS 8.
`O=C(CSc1cccc2cccc(Cl)c12)OCC(=O)N1CCN(C(=O)c2ccco2)CC1` gave Diaph act CS 0.7, G6PDH CS 1, Lmaj promast 53* and Diaph inh CS 28.
c1ccc(CCN(Cc2ccccc2)C2CCN(C3CCCC3)CC2)cc1 was read as Diaph act CS 1, G6PDH CS 4, Lmaj promast 92*, WT yeast gro inh 24 and Diaph inh CS 4.
For O=c1cc(-c2ccc(O)c(O)c2)oc2cc(O)c(C3OC(CO)C(O)C(O)C3O)c(O)c12 (centres undefined) the results were Diaph act CS 0.4, G6PDH CS 36, Lmaj promast -16, WT yeast gro inh -6 and Diaph inh CS 60*.
CCOC(=O)CNC(=S)N(Cc1ccc(C)cc1)Cc1ccc(C)o1 was read as Diaph act CS 0.9, G6PDH CS 2, Lmaj promast 16, WT yeast gro inh -3 and Diaph inh CS 12.
CCOc1ccc(NC(=O)CCN2CCCCC2)cc1 was read as Diaph act CS 0.9, G6PDH CS 1, Lmaj promast 4, WT yeast gro inh 5 and Diaph inh CS 7.
`COc1ccc(NC(=O)N(C2CCCCC2)C(C)c2cccnc2)c(OC)c1` (centres undefined) gave Diaph act CS 0.8, G6PDH CS 4, Lmaj promast 82*, WT yeast gro inh 15 and Diaph inh CS 16.
Screening COc1ccccc1N(CC(=O)N/N=C/c1c(O)ccc2ccccc12)S(C)(=O)=O returned Diaph act CS 0.7, G6PDH CS -12, Lmaj promast 99*, WT yeast gro inh -5 and Diaph inh CS 31.
